Results gathered from unrelated publications.
Each line is one published result; the experiments were not run side by side.
Target: Activated CDC42 kinase 1 (TNK2, Homo sapiens, UniProt Q07912)

| SMILES | test | conditions | remaining binding [%] |
| --- | --- | --- | --- |
| Cc1nc(Cc2cccc(C(F)(F)F)c2)sc1-c1ccc(C(N)=O)nc1 | cell-free assay, competition with immobilised ligand | 1 µM | 100 |
| CNC(=O)c1cc(Oc2ccc(NC(=O)Nc3ccc(Cl)c(C(F)(F)F)c3)cc2)ccn1 | cell-free assay, competition with immobilised ligand | 10 µM | 89 |
| C[C@H]1CCN(c2nccc(-c3cnn4ncccc34)n2)C1 | binding | 1 µM | 100 |
| COc1ncc2cc3ccccc3nc2c1C#N | cell-free assay, competition with immobilised ligand | 5 µM | 95 |
| Cc1nc(Nc2ncc(C(=O)Nc3c(C)cccc3Cl)s2)cc(N2CCN(CCO)CC2)n1 | cell-free assay, competition with immobilised ligand | 10 µM | 0 |
| CC1CCCN1c1nccc(-c2cnn3ncccc23)n1 (centres unmarked) | binding | 1 µM | 85 |
| CCN(CC)Cc1cc(Nc2ccnc3cc(Cl)ccc23)ccc1O | cell-free assay, competition with immobilised ligand | 10 µM | 100 |
| O=C(NCC1CCOCC1)c1n[nH]cc1NC(=O)c1c(F)cccc1F | binding, competition with immobilised ligand | 1 µM | 98 |
| Nc1ncc2c(n1)-c1c([nH]c3ccc(C#CC4CC4)cc13)CCCC2 | binding, competition with immobilised ligand | 1 µM | 100 |
| CCS(=O)(=O)c1cc2cc(C[C@](O)(CC(C)(C)c3ccc(F)cc3C(N)=O)C(F)(F)F)[nH]c2cn1 | cell-free assay, competition with immobilised ligand | 1 µM | 100 |
| COc1cc2ncnc(Nc3ccc(F)c(Cl)c3)c2cc1OCCCN1CCOCC1 | cell-free assay, competition with immobilised ligand | 0.1 µM | 100 |
| CCC(=O)N[C@H]1CC[C@@H](C(=O)N(C)c2ccc(-c3nc4ccccc4o3)cc2)C1 | cell-free assay, competition with immobilised ligand | 1 µM | 84 |
| Cc1cnc(Nc2ccc(C(=O)N3CCC(N4CCCC4)CC3)cc2)nc1-c1cc2ccccc2s1 | binding, competition with immobilised ligand | 1 µM | 10 |
| COc1ccnn2ncc(-c3ccnc(N(C)C)n3)c12 | binding | 1 µM | 100 |
| CN1CC[C@H](c2c(O)cc(O)c3c(=O)cc(-c4ccccc4Cl)oc23)[C@H](O)C1 | cell-free assay, competition with immobilised ligand | 0.1 µM | 100 |
| O=C(NCCCN1CCOCC1)c1ccc(Nc2nccc(-c3cc4ccccc4s3)n2)cc1 | binding, competition with immobilised ligand | 1 µM | 63 |

| SMILES | test | conditions | remaining binding [%] |
| --- | --- | --- | --- |
| Cc1c(C(=O)O)cc(-c2ccc(C3CCNCC3)cc2)c2ccc(-c3ccc(C(F)(F)F)cc3)cc12 | binding, competition with immobilised ligand | 1 µM | 100 |
| O=C(c1ccc(Nc2ncc(Cl)c(-c3ccc(Cl)s3)n2)cc1)N1CCC(N2CCCC2)CC1 | binding, competition with immobilised ligand | 1 µM | 44 |
| COc1cc(-c2cn(C3CCc4c(F)cccc4N(CC(F)(F)F)C3=O)nn2)ccc1-n1cnc(C)c1 (centres unmarked) | cell-free assay, competition with immobilised ligand | 1 µM | 100 |
| CS(=O)(=O)CCNCc1ccc(-c2ccc3ncnc(Nc4ccc(OCc5cccc(F)c5)c(Cl)c4)c3c2)o1 | cell-free assay, competition with immobilised ligand | 0.1 µM | 100 |
| CN(CCCC(F)(F)F)c1nccc(-c2cnn3ncccc23)n1 | binding | 1 µM | 83 |
| CNC(=O)[C@@H]1CC[C@@H](n2c(-c3ccc4cnccc4c3)nc3ccc(C(=O)NCc4cccc(C(N)=O)c4)cc32)C1 | binding, competition with immobilised ligand | 1 µM | 100 |
| N[C@H]1CCN(c2nccc(-c3cnn4ncccc34)n2)C1 | binding | 1 µM | 77 |
| c1cncc(-c2cccc(Nc3nccc(NC4CCCCC4)n3)c2)c1 | binding, competition with immobilised ligand | 10 µM | 43 |
| FC(F)(F)Oc1cccc(-c2cnc3ccc(-c4ccncc4)nn23)c1 | binding, competition with immobilised ligand | 5 µM | 79 |
| CCN(CC)CCNC(=O)c1c(C)[nH]c(/C=C2\C(=O)Nc3ccc(F)cc32)c1C | cell-free assay, competition with immobilised ligand | 0.1 µM | 93 |
| COc1cccc(CNC(=O)c2nc3scc(COCc4ccc(C(=O)O)cc4)c3c(=O)[nH]2)c1 | cell-free assay, competition with immobilised ligand | 1 µM | 89.6 |
| c1cnn2ncc(-c3ccnc(N4CCC45COC5)n3)c2c1 | binding | 1 µM | 74 |
| C[C@H](c1ccc(F)cc1)N(Cc1cccc(C(=O)O)c1)C(=O)c1cnc2ccccc2c1 | cell-free assay, competition with immobilised ligand | 1 µM | 100 |
| CCN1CCN(Cc2ccc(C(=O)Nc3ccc(C)c(Oc4ccc5c(c4)CC(=O)N5)c3)cc2C(F)(F)F)CC1 | binding, competition with immobilised ligand | 1 µM | 100 |
| O=C(NC[C@@H]1[C@H]2CN(C(=O)OCc3cc(C(F)(F)F)cc(C(F)(F)F)c3)C[C@@H]12)c1ccc2[nH]nnc2c1 | cell-free assay, competition with immobilised ligand | 1 µM | 100 |
| Cc1c(-c2ccccc2)oc2c(C(=O)OCCN3CCCCC3)cccc2c1=O | cell-free assay, competition with immobilised ligand | 10 µM | 94 |
